ChEMBL document CHEMBL2331185, “Structures and cytotoxic evaluation of new and known acyclic Ene-Ynes from an American Samoa Petrosia sp. Sponge” (J Nat Prod, 2013)

Key:
[1] = Cytotoxicity against human H522-T1 cells after 96 hrs by CellTiter-Glo luminescent assay; assay type: functional, cell-based; settings: H522-T1, 96 h
Method in brief: (§1)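 Tumour cells grown in 96-well plates without or with continuous test compound for 96 h. Growth measured by CellTiter-Glo luminescence. IC50 is the concentration inhibiting growth by 50% relative to untreated cells. Two separate replicate experiments.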

A2058 [2] = assay: Selectivity index, ratio of IC50 for human IMR90 cells to IC50 for human A2058 cells; assay type: functional
Method in brief: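 SI calculated from the relative IC50 response of quiescent IMR-90 fibroblasts versus A2058 melanoma cells. IMR-90 IC50 comes from the 96 h low-serum quiescent assay; A2058 IC50 comes from the 96 h continuous-exposure proliferating assay. Both read by CellTiter-Glo.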

A2058 [3] = assay: Cytotoxicity against human A2058 cells after 96 hrs by CellTiter-Glo luminescent assay; assay type: functional, cell-based; settings: A2058, 96 h; method in brief: as §1
[4] = Cytotoxicity against human H460 cells after 96 hrs by CellTiter-Glo luminescent assay; assay type: functional, cell-based; settings: NCI-H460, 96 h; method in brief: as §1
IMR-90 = assay: Cytotoxicity against human IMR90 cells after 96 hrs by CellTiter-Glo luminescent assay; assay type: cell-based; settings: IMR-90, 96 h
Method in brief: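 Fibroblasts grown 4 days to confluency in MEM with 10% FBS, L-glutamine and penicillin/streptomycin. After washing, cells were held 3 more days in MEM with 0.1% FBS to reach quiescence. Compound added, then incubation 96 h at 37°C. Viability measured as cellular ATP by CellTiter-Glo.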

Row | Structure (SMILES) | IC50 [1] | Ratio IC50 (A2058 [2]) | IC50 (A2058 [3]) | IC50 [4] | IC50 (IMR-90)
1 | C#C[C@H](O)/C=C/CCCCCCCCCCC/C=C/C(O)CCCCCCCCC/C=C\C#CC(=O)O (stereo partly drawn) | > 10000 nM | 0 | 8100 nM | > 10000 nM | 200 nM
2 | C#CC(O)/C=C/CCCCCCCCCC(O)CCCCCCCCCCCC(O)C#CC#CCO (stereo not drawn) | 1200 nM | – | 800 nM | 800 nM | –
3 | C#CC(O)/C=C/CCCCCCCC#C/C=C\CCCCCCCCCCCCCC(O)C#CC#CCO (stereo not drawn) | 1100 nM | 0.6 | 800 nM | 700 nM | 500 nM
4 | C#CC(O)/C=C/CCCCCCCC#C/C=C\CCCCCCCCCCCC(O)C#CC#CCO (stereo not drawn) | 600 nM | 0.8 | 400 nM | 1000 nM | 300 nM
5 | C#C[C@H](O)/C=C/CCCCCCCCCC#CCCCCCCCCCCCC/C=C\C#CC(=O)O | 8400 nM | 0.1 | 6400 nM | 7300 nM | 400 nM
6 | CC[C@]1(O)C[C@@H]2CN(CCc3c([nH]c4ccccc34)[C@@](C(=O)OC)(c3cc4c(cc3OC)N(C)[C@H]3[C@@](O)(C(=O)OC)[C@H](OC(C)=O)[C@]5(CC)C=CCN6CC[C@]43[C@@H]65)C2)C1 [VINBLASTINE] | 9 nM | >250 | 4 nM | 2 nM | > 1000 nM
7 | C#CC(O)/C=C/CCCCCCCCCCCC#CCCCCCCCCCCCC(O)C#CC#CCO (stereo not drawn) | 2700 nM | 1.2 | 1300 nM | 1200 nM | 1600 nM
8 | C#CC(O)/C=C/CCCCCCCCC/C=C\CCCCCCCCCCCC(O)C#CC#CCO (stereo not drawn) | 800 nM | 1 | 400 nM | 400 nM | 400 nM
9 | C#C[C@H](O)/C=C/CCCCCCCC#C/C=C\CCCCCCCCCCCC/C=C\C#CC(=O)O | 4600 nM | 0.1 | 3800 nM | 3100 nM | 300 nM
